Data on 2 compounds can be found in ChEMBL document CHEMBL3414437, “Synthesis of CDDO-amino acid-nitric oxide donor trihybrids as potential antitumor agents against both drug-sensitive and drug-resistant colon cancer” (J Med Chem, 2015).

Calls of active or inactive are those of the source. The calls are words filed in the database; no cut-off is given here.

In data set [1] the test system is Mus musculus. The data set can be described thus: Toxicity in nude BALB/c mouse xenografted with FU-resistant human HCT8 cells assessed as abnormal color changes in liver at 17.8 to 35.7 umol/kg administered as via oral gavage daily for 21 days. The data set is classed as organism-based, HCT-8. The note with it: in vivo, 504 h. The essentials: (§1)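 Male BALB/c nude mice aged 6-8 weeks, implanted s.c. in the right flank with HCT-8/5-FU cells (2 × 10^6). Once tumors reached 180-200 mm3 (days 9-11), randomized to daily gavage for 21 days in cremophor-EL/DMSO/PBS (1:1:8), 0.2 mL. At the end, liver, kidney, lung and heart checked for size, colour and weight. n = 8 per group.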
Background: A xenograft is tissue or cells of one species grown in another, often human tumour cells in immunodeficient mice.

The target of data set [2] is Signal transducer and activator of transcription 3 (Homo sapiens) (UniProt P40763). Description: Inhibition of STAT3 protein phosphorylation in FU-resistant human HCT8 cells at 0.25 to 1 uM incubated for 24 hrs by Western blotting method. The following applies: HCT-8. The class given is cell-based. In short, it runs like this:
(§2)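 Cells (1 x 10^6) grown 24 h in 6 cm dishes, then exposed in duplicate for 24 h to 0.25, 0.5 or 1 µM compound, with or without PTIO. Lysates (20 µg/lane) were run on 7.5% SDS-PAGE, blotted to PVDF and blocked in 5% milk. HRP secondaries with ECL detection; bands quantified by densitometry against β-actin or GAPDH. Three separate experiments, mean ± SD.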

For data set [3], the system named is HCT-8. The data set can be described thus: Antitumor activity against FU-resistant human HCT8 cells xenografted in nude BALB/c mouse assessed as reduction in tumor volume at 17.8 to 35.7 umol/kg administered as via oral gavage daily for 21 days. The data set is classed as functional. In short, it runs like this:
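Male BALB/c nude mice, 6–8 weeks old, inoculated s.c. in the right flank with HCT-8/5-FU cells (2 × 10^6). Once tumors reached 180–200 mm3 (days 9–11), mice were randomized (n = 8) to daily oral gavage for 21 days in cremophor-EL/DMSO/PBS (1:1:8). Tumor volume = W2(L/2), caliper-measured every other day, blinded; tumors weighed at end.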

Data set [4] relates to HCT-8. The data set can be described thus: Induction of apoptosis in 5-FU resistant human HCT8 cells incubated for 24 hrs by FITC-Annexin-V and propidium iodide staining based flow cytometry. The data set is classed as functional, cell-based. In general terms: Flow cytometry measures light scatter and fluorescence of single cells or particles in a stream.
Data set [5] relates to HCT-8. Description: Antiproliferative activity against human HCT8 cells assessed as inhibition of cell proliferation at 0.25 uM after 24 hrs by MTT assay. The class given is functional, cell-based.
For data set [6], the system named is Mus musculus. The data set can be described thus: Toxicity in ICR mouse assessed as body weight changes at 0.60 x 10^3 to 2.38 x 10^3 umol/kg administered as single dose via oral gavage measured up to 14 days post treatment. The note with it: in vivo, 336 h. The class given is organism-based. In short, it runs like this: (§3)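 Adult ICR mice of either sex were randomised and given a single oral gavage dose of 500, 1000, 1500 or 2000 mg/kg in cremophor-EL/DMSO/PBS (1:1:8). Survival, behaviour, water and food intake, body weight and activity were monitored for up to 14 days. Body weights were taken on days 0, 7 and 14.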

Data set [7] deals with HCT-8. The data set can be described thus: Antiproliferative activity against 5-FU resistant human HCT8 cells assessed as inhibition of cell proliferation at 0.125 to 0.5 uM incubated for 72 hrs after 24 hrs of pre-treatment with 0.75 uM and 1 .5 uM pepT1 substrate Gly-Sar by MTT assay. The class given is functional, cell-based. The essentials: (§4)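 Cells pretreated with or without Gly-Sar (0.75 or 1.5 µM) for 24 h, then given a range of compound concentrations for 72 h. Proliferation inhibition measured by MTT.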

Data set [8] concerns HCT-8. Description: Induction of nitric oxide release in 5-FU resistant human HCT8 cells at 100 uM incubated for 150 mins by Griess assay. The class given is functional, cell-based. In short, it runs like this: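 Cells (1 × 10^6/well) treated in triplicate with compound at 100 µM for 150 min. Lysates mixed with Griess reagent for 10 min at 37 °C and read at 540 nm. Nitrite quantified from a sodium nitrite standard curve; 0.4% DMSO-treated cells served as background. Mean ± SD of three experiments.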
On the technique in general: Nitrite, measured by Griess reagent, commonly stands in for NO production.

Data set [9] has as its system HCT-8. Description: Antiproliferative activity against human HCT8 cells assessed as inhibition of cell proliferation at 0.125 to 0.5 uM incubated for 72 hrs after 24 hrs of pre-treatment with 0.75 uM and 1 .5 uM pepT1 substrate Gly-Sar by MTT assay. The data set is classed as functional, cell-based. In short, it runs like this:
as §4

Data set [10] relates to HCT-8. Description: Inhibition of HIF-1alpha protein expression in human HCT8 cells at 0.25 to 1 uM incubated for 24 hrs by Western blotting method. The data set is classed as functional, cell-based. The essentials:
as §2

Data set [11] concerns the target ATP-dependent translocase ABCB1 (Homo sapiens, UniProt P08183). Description: Induction of nitrosylation of P-gp protein in FU-resistant human HCT8 cells at 0.25 to 1 uM incubated for 24 hrs by Western blotting method. The data set is classed as cell-based. The note with it: hct-8, 24 h. In short, it runs like this:
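HCT-8/5-FU cells (1 × 10^6) treated in duplicate for 24 h with 0.25, 0.5 or 1 µM test compound or 1 µM reference, with or without PTIO. Lysates immunoprecipitated overnight at 4 °C with anti-nitrotyrosine antibody on protein G beads. Eluates blotted with specific anti-Pgp, anti-MRP1 or anti-BCRP antibodies and quantified by densitometry. Mean ± SD of three experiments.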

In data set [12] the test system is Mus musculus. Description: Toxicity in male ICR mouse assessed as body weight level at 2.38 x 10^3 umol/kg administered as single dose via oral gavage measured on day 7 post treatment (reference value: 19.8 +/- 0.92 g). The data set is classed as organism-based. The note with it: in vivo.
Data set [13] deals with Mus musculus. The data set can be described thus: Toxicity in nude BALB/c mouse xenografted with FU-resistant human HCT8 cells assessed as abnormal size changes in lung at 17.8 to 35.7 umol/kg administered as via oral gavage daily for 21 days. The note with it: in vivo, 504 h. The data set is classed as organism-based, HCT-8. In short, it runs like this: as §1
In data set [14] the test system is Mus musculus. Description: Toxicity in nude BALB/c mouse xenografted with FU-resistant human HCT8 cells assessed as abnormal weight changes in heart at 17.8 to 35.7 umol/kg administered as via oral gavage daily for 21 days. The following applies: in vivo, 504 h. The class given is organism-based, HCT-8. The essentials: as §1
The subject of data set [15] is Mus musculus. Description: Toxicity in female ICR mouse assessed as body weight level at 2.38 x 10^3 umol/kg administered as single dose via oral gavage measured on day 7 post treatment (reference value: 19.8 +/- 0.92 g). The class given is organism-based. The following applies: in vivo.
For data set [16], the system named is HCT-8. Description: Inhibition of P-gp protein expression in FU-resistant human HCT8 cells at 1 uM in presence of NO scavenger carboxy-PTIO incubated for 24 hrs by Western blotting method. The data set is classed as functional, cell-based. In short, it runs like this: as §2
Data set [17] deals with Signal transducer and activator of transcription 3 (Homo sapiens) (UniProt P40763). The data set can be described thus: Inhibition of STAT3 protein phosphorylation in human HCT8 cells at 0.25 to 1 uM incubated for 24 hrs by Western blotting method. The class given is cell-based. The following applies: HCT-8. The essentials:
as §2

Data set [18] relates to Mus musculus. The data set can be described thus: Toxicity in ICR mouse assessed as abnormality in drinking behavior at 0.60 x 10^3 to 2.38 x 10^3 umol/kg administered as single dose via oral gavage measured up to 14 days post treatment. The class given is organism-based. The note with it: in vivo, 336 h. In short, it runs like this:
as §3

Data set [19] concerns Mus musculus. Description: Toxicity in nude BALB/c mouse xenografted with FU-resistant human HCT8 cells assessed as abnormal size changes in liver at 59.4 umol/kg administered as via oral gavage daily for 21 days. The class given is organism-based, HCT-8. The following applies: in vivo, 504 h. In short, it runs like this:
as §1

Data set [20] relates to Mus musculus. The data set can be described thus: Toxicity in nude BALB/c mouse xenografted with FU-resistant human HCT8 cells assessed as abnormal color changes in heart at 59.4 umol/kg administered as via oral gavage daily for 21 days. The following applies: in vivo, 504 h. The class given is organism-based, HCT-8. The essentials: as §1
Data set [21] has as its target Signal transducer and activator of transcription 3 (Homo sapiens) (UniProt P40763). The data set can be described thus: Inhibition of STAT3 protein phosphorylation in FU-resistant human HCT8 cells at 1 uM incubated for 24 hrs by Western blotting method. The class given is cell-based. The following applies: HCT-8. The essentials:
as §2

Data set [22] relates to HCT-8. Description: Inhibition of BCRP protein expression in FU-resistant human HCT8 cells at 1 uM incubated for 24 hrs by Western blotting method. The data set is classed as functional, cell-based. The essentials: as §2

Chain of Signal transducer and activator of transcription 3 (Homo sapiens) (P40763 whole entry): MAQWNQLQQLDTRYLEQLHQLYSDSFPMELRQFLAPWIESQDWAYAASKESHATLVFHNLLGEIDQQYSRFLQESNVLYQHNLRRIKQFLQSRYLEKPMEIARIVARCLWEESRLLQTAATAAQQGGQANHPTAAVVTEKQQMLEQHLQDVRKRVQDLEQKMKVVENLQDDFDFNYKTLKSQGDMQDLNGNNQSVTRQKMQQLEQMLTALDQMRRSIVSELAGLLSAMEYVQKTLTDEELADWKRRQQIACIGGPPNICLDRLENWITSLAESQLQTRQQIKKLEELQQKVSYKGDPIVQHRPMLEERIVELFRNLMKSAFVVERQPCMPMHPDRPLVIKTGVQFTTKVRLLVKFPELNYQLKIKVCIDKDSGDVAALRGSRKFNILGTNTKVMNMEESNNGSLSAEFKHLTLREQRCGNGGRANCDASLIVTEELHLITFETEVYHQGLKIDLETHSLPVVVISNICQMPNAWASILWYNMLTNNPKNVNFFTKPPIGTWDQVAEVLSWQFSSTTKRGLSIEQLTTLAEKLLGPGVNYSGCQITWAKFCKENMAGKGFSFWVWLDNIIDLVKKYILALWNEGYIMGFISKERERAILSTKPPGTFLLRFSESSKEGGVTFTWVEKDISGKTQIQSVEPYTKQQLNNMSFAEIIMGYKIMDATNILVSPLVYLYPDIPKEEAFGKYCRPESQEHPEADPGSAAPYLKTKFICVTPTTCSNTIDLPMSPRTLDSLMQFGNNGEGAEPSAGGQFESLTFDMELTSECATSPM
Chain of ATP-dependent translocase ABCB1 (P08183 whole entry): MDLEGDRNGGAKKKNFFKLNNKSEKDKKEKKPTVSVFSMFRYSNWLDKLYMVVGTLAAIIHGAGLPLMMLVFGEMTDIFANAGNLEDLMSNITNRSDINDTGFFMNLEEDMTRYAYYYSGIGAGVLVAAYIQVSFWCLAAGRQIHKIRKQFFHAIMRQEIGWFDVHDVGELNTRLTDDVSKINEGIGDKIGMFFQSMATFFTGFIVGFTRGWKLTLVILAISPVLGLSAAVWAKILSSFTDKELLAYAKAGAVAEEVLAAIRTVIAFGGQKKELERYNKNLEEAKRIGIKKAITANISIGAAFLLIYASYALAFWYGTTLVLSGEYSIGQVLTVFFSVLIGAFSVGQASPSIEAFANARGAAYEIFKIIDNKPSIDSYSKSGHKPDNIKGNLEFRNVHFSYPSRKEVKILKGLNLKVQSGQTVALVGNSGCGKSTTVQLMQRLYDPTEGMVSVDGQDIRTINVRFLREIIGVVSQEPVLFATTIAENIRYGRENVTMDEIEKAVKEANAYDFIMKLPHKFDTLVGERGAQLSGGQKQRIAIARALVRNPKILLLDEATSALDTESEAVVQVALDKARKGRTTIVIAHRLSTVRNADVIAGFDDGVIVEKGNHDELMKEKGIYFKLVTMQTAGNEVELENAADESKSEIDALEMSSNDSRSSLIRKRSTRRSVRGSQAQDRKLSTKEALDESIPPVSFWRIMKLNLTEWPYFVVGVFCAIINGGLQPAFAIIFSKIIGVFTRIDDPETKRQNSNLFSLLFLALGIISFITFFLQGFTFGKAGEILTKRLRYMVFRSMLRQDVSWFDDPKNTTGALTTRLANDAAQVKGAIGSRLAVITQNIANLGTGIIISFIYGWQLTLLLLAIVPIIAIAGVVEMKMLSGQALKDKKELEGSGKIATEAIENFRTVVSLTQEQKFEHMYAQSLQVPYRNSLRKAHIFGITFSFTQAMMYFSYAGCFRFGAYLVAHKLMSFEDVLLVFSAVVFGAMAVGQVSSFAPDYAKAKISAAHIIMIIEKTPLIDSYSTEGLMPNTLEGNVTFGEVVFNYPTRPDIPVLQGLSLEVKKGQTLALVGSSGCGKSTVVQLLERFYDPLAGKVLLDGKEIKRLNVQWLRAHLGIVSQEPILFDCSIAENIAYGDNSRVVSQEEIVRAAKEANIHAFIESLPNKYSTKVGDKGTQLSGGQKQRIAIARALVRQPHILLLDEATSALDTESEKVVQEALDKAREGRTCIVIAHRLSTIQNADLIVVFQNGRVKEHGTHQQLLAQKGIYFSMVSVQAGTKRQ

Take `CC1(C)CC[C@]2(C(=O)NCC(=O)OCC#CCOc3no[n+]([O-])c3S(=O)(=O)c3ccccc3)CC[C@]3(C)[C@H](C(=O)C=C4[C@@]5(C)C=C(C#N)C(=O)C(C)(C)[C@@H]5CC[C@]43C)[C@@H]2C1`: the Activity entry was “Non-toxic” in data set [1]; “Dose-dependent effect” in data set [4]; “Non-toxic” in data set [6]; “Dose-dependent effect” in data set [11]; 26.7 g in data set [12]; “Non-toxic” in data set [13]. Moreover, the Activity entry in data set [14] is on record as “Non-toxic”; in data set [15], 25 g; in data set [18], “Non-toxic”. Further, the inhibition entry in data set [2], in [3], in [10] and in data set [17] was “Dose-dependent effect” each time. For the same compound, the outcome in data set [5] and in data set [8] was Active. Besides, the inhibition result in data set [7], in [9] and in data set [16] was “inactive” throughout.

For the compound `COC(=O)[C@]12CCC(C)(C)C[C@H]1[C@H]1C(=O)C=C3[C@@]4(C)C=C(C#N)C(=O)C(C)(C)[C@@H]4CC[C@@]3(C)[C@]1(C)CC2` [BARDOXOLONE METHYL], the Activity result in [19] and in [20] was “Non-toxic” in each case. Further, the inhibition entry in [21] is “Active”. Also, in data set [22], the inhibition entry was “inactive”.
